pIC50: −log10 of the molar value. Where only a bound is given, the exact number is not on record here.

Our source for the inhibition and IC50 values is ChEMBL document CHEMBL1127463, “Heteroaryl-fused 2-phenylisothiazolone inhibitors of cartilage breakdown” (J Med Chem, 1994).

One assay has as its target Stromelysin-1 (Homo sapiens) (UniProt P08254). Put plainly: Tested for inhibition of stromelysin using [3H]transferrin, following pre-incubation with prostromelysin for 3 hr prior to activation by plasmin. Particulars: concentration not given here.
Molecule `COc1ccc(OC)c(-n2sc3ncccc3c2=O)c1` showed an inhibition of 68%.

The molecule `COc1ccc(-n2sc3ncccc3c2=O)c(OC)c1` registered an inhibition of 65%.

For a further assay, the species on record is Bos taurus. Put plainly: Tested in vitro at 30 uM for its ability to inhibit the human recombinant IL-1-beta-induced breakdown of bovine cartilage in a cartilage organ culture assay. In kind it is functional. The following applies: Cartilage tissue. The essentials: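 Cartilage organ culture screen at a single 30 µM concentration. Bovine nasal septum explants in DMEM/5% FCS with rh IL-1β 500 ng/mL, 40 h, 37 °C, 95% air/5% CO2. Proteoglycan breakdown read as GAG release by dimethylmethylene blue; 35SO4 uptake over a further 2 h used for viability. Eight replicates; percent inhibition.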
With `COc1cccc(OC)c1-n1sc2ncccc2c1=O`, the inhibition was found to be 40%. Same read-out and setting: next, `COc1cc2c(=O)n(-c3ccccc3)sc2c(OC)n1`: 39%; `N#Cc1ccc(-n2sc3ncccc3c2=O)cc1`: 40%. With `O=c1c2cccnc2sn1-c1cccc([N+](=O)[O-])c1`, the inhibition came to 37%. On to `O=c1c2cccnc2sn1-c1ccc(C(F)(F)F)cc1`, for which the inhibition was found to be 17%. `COc1ccc(-n2sc3c(O)nc(O)nc3c2=O)cc1`: the inhibition worked out at 49%. Still for that read-out and setting: next, `COC(=O)c1cccc(-n2sc3ncccc3c2=O)c1`: 35%. For the molecule `Nc1cccc(-n2sc3ncccc3c2=O)c1`, the inhibition was determined as 34%.

Consider `COc1ccc(-n2sc3c(OC)nccc3c2=O)cc1`, for which the inhibition came to 20%. For `CS(=O)(=O)Nc1ccc(-n2sc3ncccc3c2=O)cc1`, the inhibition is 28%.

Consider `O=c1c2cccnc2sn1-c1ccccc1Cl`, for which the inhibition is 0%. For `O=c1c2cccnc2sn1-c1ccccn1`, the inhibition came out at 23%.

Regarding `COc1ccc(-n2sc3c(OC)nc(OC)nc3c2=O)cc1`, the inhibition is 50%. With `COc1nc(OC)c2sn(-c3ccc(C(F)(F)F)cc3)c(=O)c2n1`, the inhibition was 39%. On the same count and under the same terms, the figure for `O=c1c2ccnc(Cl)c2sn1-c1ccccc1` is 38%; for `COc1nc(OC)c2sn(-c3ccccc3)c(=O)c2n1` it is 40%.

A further assay is filed under the species Bos taurus. Put plainly: In vitro inhibition of human recombinant IL-1-beta-induced breakdown of bovine cartilage in a cartilage organ culture assay. In kind it is functional.
Details: not given
In a few lines: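 Bovine nasal septum cartilage discs (1 mm × 8 mm, cut in eighths) cultured in DMEM + 5% FCS with antibiotics, ± rh IL-1β 500 ng/mL ± drug (DMSO ≤1%) for 40 h at 37 °C. Released GAG measured by 1,9-dimethylmethylene blue against chondroitin sulfate standard, µg/mg wet weight. Eight replicates per group; dose response gives IC50 (µM).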
`O=C1CCN(c2ccccc2)N1` [PHENIDONE]: the pIC50 is < 4.52. As to `COc1ccc2c(c1)c(CC(=O)O)c(C)n2C(=O)c1ccc(Cl)cc1` [INDOMETHACIN], the pIC50 is < 4.52. `CN(C)[C@@H]1C(O)=C(C(N)=O)C(=O)[C@@]2(O)C(O)=C3C(=O)c4c(O)cccc4[C@@](C)(O)[C@H]3C[C@@H]12` [TETRACYCLINE]: the pIC50 is < 4.52.

On to `COc1ccc2cc([C@H](C)C(=O)O)ccc2c1` [NAPROXEN], for which the pIC50 is < 4.52.

On to `O=c1c2cccnc2sn1-c1ccc(F)cc1`, for which the pIC50 is 4.92. Still for that read-out and setting: next, `O=c1c2cccnc2sn1-c1ccc(Cl)cc1`: 5.07. Still for that read-out and setting: next, `COC(=O)c1cccc(OC)c1-n1sc2ncccc2c1=O`: 5.10. Turning to `COC(=O)c1ccccc1-n1sc2ncccc2c1=O`, the negative logarithm of the IC50 (pIC50) was 4.60.

For the next assay, the target named is Stromelysin-1 (Homo sapiens) (UniProt P08254). Put plainly: Tested for inhibition of stromelysin using [3H]transferrin, following pre-incubation with prostromelysin for 0 hr prior to activation by plasmin. Particulars: concentration not given here.
Chain of Stromelysin-1 (Homo sapiens) (P08254 whole entry, looked up): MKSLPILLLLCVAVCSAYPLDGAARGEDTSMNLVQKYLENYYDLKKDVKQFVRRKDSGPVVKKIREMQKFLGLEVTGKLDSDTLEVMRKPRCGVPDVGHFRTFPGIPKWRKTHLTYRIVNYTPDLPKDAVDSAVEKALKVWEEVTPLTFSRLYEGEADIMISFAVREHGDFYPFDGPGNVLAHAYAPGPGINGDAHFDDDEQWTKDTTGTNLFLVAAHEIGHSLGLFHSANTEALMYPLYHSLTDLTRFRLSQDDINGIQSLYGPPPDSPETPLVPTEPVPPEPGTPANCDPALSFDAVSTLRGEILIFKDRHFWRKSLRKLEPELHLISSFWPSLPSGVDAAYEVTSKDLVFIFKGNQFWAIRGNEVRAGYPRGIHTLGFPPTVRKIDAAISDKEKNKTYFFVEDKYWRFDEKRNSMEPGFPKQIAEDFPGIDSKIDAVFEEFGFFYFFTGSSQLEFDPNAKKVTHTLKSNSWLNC
Turning to `COc1ccc(OC)c(-n2sc3ncccc3c2=O)c1`, the inhibition amounted to 51%. `COc1ccc(-n2sc3ncccc3c2=O)c(OC)c1` had an inhibition of 45%.

The term inhibition denotes the percentage by which the read-out fell short of the control. By pIC50 is commonly meant the IC50 on a negative log10 scale, so that one unit is a factor of ten.
